The values below come from ChEMBL document CHEMBL1142328, “Imidazolidines as new anti-Trypanosoma cruzi agents: biological evaluation and structure-activity relationships” (Bioorg Med Chem, 2008).

Assay [1] has as its system Trypanosoma cruzi. Briefly: Growth inhibition of Trypanosoma cruzi epimastigotes Tulahuen 2 at 25 uM. It is filed as functional. Particulars: for inhibition of growth at 25 µM: read-out: GI. A digest of the protocol:
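Epimastigotes in BHI-Tryptose + 5% FBS at 28 °C, inoculated at 1×10^6 cells/mL from 10-day stationary culture. Drug tested at 25 μM from DMSO stock (final DMSO ≤0.4%; 0.4% DMSO control). Inhibition % = {1 − [(Ap − A0p)/(Ac − A0c)]}×100 using A600 at day 0 and day 5. Means of three experiments.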

The test system of assay [2] is Trypanosoma cruzi. Nature of the assay: Growth inhibition of Trypanosoma cruzi epimastigotes Tulahuen 2. Format: functional, organism-based. In outline: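 Epimastigotes grown axenically at 28 °C in BHI-Tryptose with 5% FBS. Stationary-phase (10-day) cells inoculated at 1×10^6 cells/mL into medium with drug (DMSO stock, final DMSO ≤0.4%; 0.4% DMSO control). Growth followed by A600 daily. IC50 = concentration reducing the day-5 absorbance ratio vs control to 50%, over increasing concentrations. Means of three experiments.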

Assay [3] relates to Trypanosoma cruzi. Nature of the assay: Increase in acetate metabolite excretion in cell free medium of Trypanosoma cruzi Y relative to control. It is filed as functional, organism-based. In outline:
(§1)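 Parasites treated with compound for 2 days. 5 mL of culture centrifuged at 1500g, 10 min, 4 °C. Parasite-free supernatant stored at −20 °C, then analysed by 1H NMR. Metabolite signals confirmed by spiking and by a 4 µg/mL standard in phosphate buffer pH 7.4. Increase expressed as % relative to untreated cells.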

Assay [4] has as its system Trypanosoma cruzi. Nature of the assay: Increase in glycine metabolite excretion in cell free medium of Trypanosoma cruzi Y relative to control. It is filed as functional, organism-based. A digest of the protocol:
as §1

Assay [5] relates to Trypanosoma cruzi. Briefly: Increase in lactose metabolite excretion in cell free medium of Trypanosoma cruzi Y relative to control. Particulars: in the assay text read “lactate” for “lactose”. Format: functional, organism-based. A digest of the protocol: as §1
Assay [6] has as its system Trypanosoma cruzi. Briefly: Increase in alanine metabolite excretion in cell free medium of Trypanosoma cruzi Y relative to control. It is filed as functional, organism-based. In outline: as §1

Structures are written as SMILES. Active and inactive are the calls of the source. No cut-off for these calls is given here.

Regarding `Brc1cccc(N2CCN(CN3CCN(c4cccc(Br)c4)C3)C2)c1`, the inhibition of growth at 25 µM in assay [1] is 10.8%.

`COc1ccc(CN2CCN(Cc3ccc(OC)cc3)C2/C=C/c2ccccc2)cc1` yielded an IC50 in assay [2] of 10 µM. Further, in assay [1], the inhibition of growth at 25 µM was determined as 98.6%.

For the molecule `Cc1ccc(CN2CCN(Cc3ccc(C)cc3)C2c2ccccc2)cc1`, the IC50 in assay [2] was 12.5 µM. Further, the inhibition of growth at 25 µM in assay [1] is 100%.

Consider `Clc1ccc(CN2CCN(Cc3ccc(Cl)cc3)C2c2cccc(Cl)c2)cc1`, for which the IC50 in assay [2] is 4.7 µM. In assay [1], the inhibition of growth at 25 µM is 100%.

`Clc1ccc(CN2CCN(Cc3ccc(Cl)c(Cl)c3)C2c2ccccc2)cc1Cl`: the 50% inhibitory concentration (IC50) in assay [2] came out at 6.4 µM. Further, the inhibition of growth at 25 µM in assay [1] came out at 100%.

Consider `CC1N(c2ccccc2)CCN1c1ccccc1`, for which the inhibition of growth at 25 µM in assay [1] was 12.4%.

As to `Clc1ccc(CN2CCN(Cc3ccc(Cl)cc3)C2c2ccccc2Cl)cc1`, the IC50 in assay [2] came out at 11 µM. Moreover, the inhibition of growth at 25 µM in assay [1] is 100%.

In assay [2], `Clc1cccc(CN2CCN(Cc3cccc(Cl)c3)C2)c1` displayed a 50% inhibitory concentration (IC50) of 9.7 µM. Besides, the inhibition of growth at 25 µM in assay [1] was found to be 100%.

`Clc1ccc(CN2CCN(Cc3ccc(Cl)cc3)C2/C=C/c2ccccc2)cc1` returned a concentration for half-maximal inhibition (IC50) in assay [2] of 10.2 µM. In addition, in assay [1], the inhibition of growth at 25 µM is 100%.

As to `Clc1ccc(CN2CCN(Cc3ccc(Cl)c(Cl)c3)C2c2ccc(Cl)c(Cl)c2)cc1Cl`, the inhibition of growth at 25 µM in assay [1] came to 30%.

For the molecule `COc1ccc(CN2CCN(Cc3ccc(OC)cc3)C2C)cc1`, in assay [2], the IC50 was 37 µM. In addition, the inhibition of growth at 25 µM in assay [1] turned out to be 40%.

`Oc1ccccc1CN1CCN(Cc2ccccc2O)C1c1ccccc1`: in assay [1], the inhibition of growth at 25 µM was 4.8%.

For the molecule `Clc1ccc(N2CCN(Cc3ccccc3)C2c2ccccc2)cc1` (stereo unspecified), the inhibition of growth at 25 µM in assay [1] amounted to 70.4%.

Regarding `COc1ccc(CN2CCN(Cc3ccc(OC)cc3)C2c2ccc([N+](=O)[O-])cc2)cc1`, the IC50 in assay [2] came to 16.5 µM. In addition, the inhibition of growth at 25 µM in assay [1] was 83%.

In the case of `Clc1ccc(N2CCN(Cc3ccccc3)C2)cc1`, the inhibition of growth at 25 µM in assay [1] came to 64.7%.

Take `Cc1ccc(N2CCN(CN3CCN(c4ccc(C)cc4)C3)C2)cc1`: the inhibition of growth at 25 µM in assay [1] was found to be 0%.

As for `CN1CCN(c2ccccc2)C1c1ccccc1` (stereo unspecified), the inhibition of growth at 25 µM in assay [1] was determined as 0%.

As for `c1ccc(CN2CCN(c3ccccc3)C2c2ccccc2)cc1` (stereo unspecified), the inhibition of growth at 25 µM in assay [1] came to 45.1%.

With `Clc1ccc(CN2CCN(Cc3ccc(Cl)c(Cl)c3)C2c2ccco2)cc1Cl`, the Activity in assay [3] came out at 10%; in assay [4], 15%; in assay [5], 10%; in assay [6], 30%. For the same molecule, in assay [2], the half-maximal inhibitory concentration (IC50) was 4.1 µM. In addition, the inhibition of growth at 25 µM in assay [1] turned out to be 93.9%.

Regarding `Clc1ccc(CN2CCN(Cc3ccc(Cl)cc3)C2c2ccc(Cl)c(Cl)c2)cc1`, in assay [2], the IC50 was 9 µM. Also, the inhibition of growth at 25 µM in assay [1] was 92%.

Take `c1ccc(N2CCN(CN3CCN(c4ccccc4)C3)C2)cc1`: the inhibition of growth at 25 µM in assay [1] was determined as 0%.

On to `Cc1ccc(N2CCN(C)C2c2ccccc2)cc1` (stereo unspecified), for which, in assay [1], the inhibition of growth at 25 µM turned out to be 8.9%.

In assay [2], `COc1ccc(CN2CCN(Cc3ccc(OC)cc3)C2c2cccc(Cl)c2)cc1` had an IC50 of 14 µM. In addition, the inhibition of growth at 25 µM in assay [1] stood at 95%.

In the case of `Cc1ccc(CN2CCN(Cc3ccc(C)cc3)C2c2cccc(Cl)c2)cc1`, the IC50 in assay [2] was determined as 13.4 µM. Further, in assay [1], the inhibition of growth at 25 µM came to 99%.

For `Clc1ccc(N2CCN(CN3CCN(c4ccc(Cl)cc4)C3)C2)cc1`, the inhibition of growth at 25 µM in assay [1] was 0%.

Regarding `c1ccc(C2N(c3ccccc3)CCN2c2ccccc2)cc1`, the inhibition of growth at 25 µM in assay [1] is 39.6%.

As for `Oc1ccccc1CNCCNCc1ccccc1O`, the outcome in assay [1] was inactive.

Molecule `COc1ccc(CN2CCN(Cc3ccc(OC)cc3)C2c2ccccc2)cc1` gave an IC50 in assay [2] of 1.1 µM. The inhibition of growth at 25 µM in assay [1] amounted to 75.3%.

On to `Clc1ccc(CN2CCN(Cc3ccc(Cl)cc3)C2c2ccco2)cc1`, for which 4.3 µM corresponded to half-maximal inhibition in assay [2] (IC50). Also, in assay [1], the inhibition of growth at 25 µM turned out to be 89.4%.

With `Clc1ccc(C2N(Cc3ccc(Cl)c(Cl)c3)CCN2Cc2ccc(Cl)c(Cl)c2)cc1`, in assay [2], the IC50 was 25 µM. In assay [1], the inhibition of growth at 25 µM was 50%.

In turn, `Cc1ccc(CN2CCN(Cc3ccc(C)cc3)C2c2ccc(Cl)cc2)cc1` showed a 50% inhibitory concentration (IC50) in assay [2] of 9 µM. In addition, the inhibition of growth at 25 µM in assay [1] worked out at 100%.

Turning to `c1ccc(N2CCN(c3ccccc3)C2)cc1`, the inhibition of growth at 25 µM in assay [1] is 12.3%.

With `COc1ccc(CN2CCN(Cc3ccc(OC)cc3)C2c2cccc([N+](=O)[O-])c2)cc1`, in assay [2], the midpoint of inhibition, the IC50, lay at 23 µM. In addition, in assay [1], the inhibition of growth at 25 µM worked out at 93%.

As for `O=[N+]([O-])c1ccc(C2N(Cc3ccc(Cl)cc3)CCN2Cc2ccc(Cl)cc2)cc1`, the concentration for half-maximal inhibition (IC50) in assay [2] came to 14.5 µM. Also, in assay [1], the inhibition of growth at 25 µM worked out at 100%.

With `Oc1cccc(C2N(Cc3ccc(Cl)cc3)CCN2Cc2ccc(Cl)cc2)c1`, the Activity stood at 60% in assay [3], 60% in assay [4], 30% in assay [5] and 40% in assay [6]. In assay [2], the half-maximal inhibitory concentration (IC50) was found to be 4.6 µM. In addition, the inhibition of growth at 25 µM in assay [1] turned out to be 97.4%.

In turn, `COc1ccc(CN2CCN(Cc3ccc(OC)cc3)C2c2ccccc2Cl)cc1` showed an IC50 in assay [2] of 25.3 µM. Further, in assay [1], the inhibition of growth at 25 µM was found to be 49%.

`COc1ccc(C2N(Cc3ccc(Cl)cc3)CCN2Cc2ccc(Cl)cc2)cc1` came in with a concentration for half-maximal inhibition (IC50) in assay [2] of 5 µM. Further, in assay [1], the inhibition of growth at 25 µM was found to be 100%.

The molecule `Clc1ccc(CN2CCN(Cc3ccc(Cl)cc3)C2c2ccc(Cl)cc2)cc1` gave an IC50 in assay [2] of 8.9 µM. In assay [1], the inhibition of growth at 25 µM was 100%.

Consider `Clc1ccc(CN2CCN(Cc3ccc(Cl)cc3)C2c2ccccc2)cc1`, for which half-maximal inhibition in assay [2] (IC50) was put at 5 µM. Moreover, the inhibition of growth at 25 µM in assay [1] is 94.5%.

As for `Clc1cccc(CN2CCN(Cc3cccc(Cl)c3)C2c2ccccc2)c1`, the IC50 in assay [2] is 14.7 µM. In assay [1], the inhibition of growth at 25 µM came out at 100%.

Take `COc1ccc(CN2CCN(Cc3ccc(OC)cc3)C2c2ccc(Cl)cc2)cc1`: in assay [2], it took 14.9 µM to reach half-maximal inhibition (IC50). Also, the inhibition of growth at 25 µM in assay [1] was 100%.

As to `CC1CS(=O)(=O)CCN1/N=C/c1ccc([N+](=O)[O-])o1` (stereo unspecified) [NIFURTIMOX], the inhibition of growth at 25 µM in assay [1] amounted to 100%.

In the case of `Cc1ccc(N2CCN(Cc3ccccc3)C2)cc1`, the inhibition of growth at 25 µM in assay [1] came to 44.2%.

In the case of `Clc1ccc(CN2CCN(Cc3ccc(Cl)cc3)C2)cc1`, in assay [2], the midpoint of inhibition, the IC50, lay at 10.3 µM. The inhibition of growth at 25 µM in assay [1] stood at 100%.

In assay [2], `Clc1ccc(C2N(Cc3ccccc3)CCN2Cc2ccccc2)cc1` registered an IC50 of 23.5 µM. Moreover, the inhibition of growth at 25 µM in assay [1] was 60%.

On to `c1ccc(CN2CCN(c3ccccc3)C2)cc1`, for which the inhibition of growth at 25 µM in assay [1] is 17.2%.

Molecule `Clc1ccc(CNCCNCc2ccc(Cl)cc2)cc1` yielded a half-maximal inhibitory concentration (IC50) in assay [2] of 2 µM.

In turn, `Oc1ccccc1C1N(Cc2ccc(Cl)cc2)CCN1Cc1ccc(Cl)cc1` yielded an IC50 in assay [2] of 4.3 µM. Besides, the inhibition of growth at 25 µM in assay [1] is 86.8%.

Turning to `c1ccc(CN2CCN(Cc3ccccc3)C2c2ccccc2)cc1`, the inhibition of growth at 25 µM in assay [1] amounted to 63%.

Consider `COc1ccc(N2CCN(CN3CCN(c4ccc(OC)cc4)C3)C2)cc1`, for which the inhibition of growth at 25 µM in assay [1] stood at 0%.

Take `Clc1cccc(N2CCN(CN3CCN(c4cccc(Cl)c4)C3)C2)c1`: the inhibition of growth at 25 µM in assay [1] came to 8%.

As for `O=[N+]([O-])c1ccc(N2CCN(CN3CCN(c4ccc([N+](=O)[O-])cc4)C3)C2)cc1`, in assay [1], the inhibition of growth at 25 µM was found to be 0%.

`COc1ccc(CNCCNCc2ccc(OC)cc2)cc1`: the IC50 in assay [2] came out at 16.2 µM.

As for `Cc1ccc(N2CCN(Cc3ccccc3)C2c2ccccc2)cc1` (stereo unspecified), in assay [1], the inhibition of growth at 25 µM was 46%.

Consider `COc1ccc(CN2CCN(Cc3ccc(OC)cc3)C2c2ccc(Cl)c(Cl)c2)cc1`, for which, in assay [2], the midpoint of inhibition, the IC50, lay at 16 µM. Further, the inhibition of growth at 25 µM in assay [1] was found to be 91%.

For the molecule `Clc1ccc(CN2CCN(Cc3ccc(Cl)c(Cl)c3)C2)cc1Cl`, in assay [2], inhibition was half-maximal at 15.1 µM (IC50). Further, in assay [1], the inhibition of growth at 25 µM was found to be 100%.

As for `Brc1ccc(N2CCN(CN3CCN(c4ccc(Br)cc4)C3)C2)cc1`, the inhibition of growth at 25 µM in assay [1] turned out to be 0%.

As a reminder, the IC50 is the concentration that gives 50% inhibition. Read a high IC50 as lower potency.
